Assay outcomes from PubChem.
Mdm2-MdmX inh = disrupts the human Mdm2-MdmX interaction; AID 485346; O15151+Q00987; actives 3% (n = 330,000); inhibition, % at 8 µM; SaOS-2 split-luciferase Mdm2/MdmX complementation, luminescence;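 active = inhibition of at least 50% at 8 µM in the primary screen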
UPR XBP1 act = activators of adaptive arm of unfolded protein response (XBP1); CHO-XBP1 luciferase reporter, IRE1-XBP1 UPR activation, luminescence; percent of tunicamycin response, DMSO as zero; activation, % at 20 µM; actives 0.33% (n = 330,000);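 active = versus positive control, 20 µM dose yields 30% or more activation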;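 also: 100% = tunicamycin at 10 µg/mL and 0% = DMSO only wells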
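Material: CHO cell line with stable XBP1 luciferase reporter; schedule: 16-18 h cell attachment at 37 °C, then 6 h compound exposure; signal: glow luminescence from Steady-Glo reagent; medium: serum-containing F12 medium, 10% FBS; benchmarks: tunicamycin 10 µg/mL and vehicle-only wells; read-out: percent activation relative to tunicamycin reference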
Apaf-1 inh = inhibitors of human Apaf-1 apoptosome. O14727. reconstituted apoptosome caspase-3 activity, DEVD-Rh110 fluorescence. inhibition, % at 20 µM. actives 0.71% (n = 330,000); active = inhibition of at least 40% at 20 µM;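 also: plate controls were DMSO wells for no effect and DEVD-CHO caspase inhibitor wells for full effect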
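Material: cell-free apoptosome with Apaf-1, procaspase-3 and caspase-9; Buffer or medium: Hepes pH 7.5 with detergent and BSA; Reagent: cytochrome c trigger plus (Z-DEVD)2-Rh110 caspase-3 substrate; Times: compound with Apaf-1, dATP, procaspase-3 30 min, then 50 min reaction, room temperature; Technique: Rh110 fluorescence intensity.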
UBC13 polyUb = inhibitors of human UBC13 polyubiquitin chain formation | P61088 | TR-FRET | inhibition, % at 20 µM | actives 0.47% (n = 330,000); in the data active = inhibition above about 45%, passing the limit was not always enough
Target sequence (P61088 whole entry, looked up): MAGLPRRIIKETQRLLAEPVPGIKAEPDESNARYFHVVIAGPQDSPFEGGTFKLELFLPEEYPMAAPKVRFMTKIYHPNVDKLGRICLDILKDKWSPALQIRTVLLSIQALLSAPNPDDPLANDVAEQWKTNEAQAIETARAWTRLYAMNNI
CHOP UPR activ = apoptotic UPR (CHOP) activation; actives 0.34% (n = 330,000); AID 449763; CHO-CHOP luciferase reporter, luminescence; percent of tunicamycin response over DMSO baseline; activation, % at 10 µM;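 active = at 10 µM dose, activation of 40% or more, normalized to positive control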;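 also: 100% = tunicamycin at 10 µg/mL and 0% = DMSO alone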
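Assay system: CHO-CHOP cells, stable luciferase reporter of PERK-eIF2a-CHOP signalling / Buffer or medium: F12 plus 10% serum / Compound dosing: one dose, 10 µM in 0.5% DMSO / Times: 6 h compound treatment, 37 °C / Technique: luciferase luminescence / Read-out: % reporter activation, DMSO baseline versus tunicamycin full activation / Benchmarks: tunicamycin and DMSO controls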
Apaf-1 inh conf2 = confirmation of Apaf-1 inhibitors; shares compounds with Apaf-1 inh; reconstituted apoptosome, caspase-3 DEVD-Rh110 fluorescence; inhibition, % at 20 µM; actives 25% (n = 1,800); AID 504614;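 active = mean inhibition of at least 40% at 20 µM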;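 also: plate controls were DMSO wells for no effect and DEVD-CHO caspase inhibitor control wells for full effect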
Rh110 interf inh = interferes with Rh110 fluorescence, flagging false Apaf-1 inhibitors; shares compounds with Apaf-1 inh; Rh110 fluorescence interference, quenched caspase reaction; activation (fluorescence interference), % at 20 µM; 1,800 tested, under 10 active; AID 504615;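 active = signal rise of 40% or more at 20 µM, treated as a fluorescence artifact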
Apaf1 inh interf = shows fluorescence interference in the Apaf-1 inhibitor assay format; shares compounds with Apaf-1 inh; fluorescence interference counterscreen, Apaf-1 assay format; IC50, µM; 460 tested, under 10 active; AID 588538; call rule not given here
The depositor's hits bear a star; nt = not tested or not shown. Rows were chosen to be rich in hits. Some 4.1% of all compounds tested hit in one or more screens of this group.

SMILES	Mdm2-MdmX inh	UPR XBP1 act	Apaf-1 inh	UBC13 polyUb	CHOP UPR activ	Apaf-1 inh conf2	Rh110 interf inh	others
N#Cc1ccc(C23CC4(C2)[C@H](CN(Cc2ccc(-c5ccccc5)cc2)[C@@H]4c2ccccc2)C3c2ccc(C(F)(F)F)cc2)cc1 (stereo partly specified)	-18.7	-1.8	44.8*	-0.4	-0.2	4.5	8.4
O=C(NC1(O)C(=O)c2ccccc2C1=O)c1ccc(C(F)(F)F)cc1	-7.8	-1.6	96.3*	-38.0	1.5	98.3*	13.4	Apaf1 inh interf=>100
CN(Cc1ccccc1)C(=O)CN1C(=O)NC(C)(c2ccc(C(C)(C)C)cc2)C1=O (stereo unspecified)	27.3	-4.9	41.7*	-14.4	1.4	20.5	4.5
COc1ccc(Cl)cc1NC(=O)C(C)N1CCN(C/C=C/c2ccccc2)CC1 (stereo unspecified)	30.5	-3.0	42.9*	19.4	1.5	14.9	11.0
Cc1occc1C(=O)NNC(=O)c1ccccc1Br	-1.5	-1.9	10.6	-3.5	2.7	nt	nt
CCOC(=O)C1=C(CN2CCN(c3ccc(F)cc3)CC2)NC(=O)NC1c1cccs1 (stereo unspecified)	6.0	-0.9	41.2*	0.3	-1.7	22.7	13.9
COc1nc(N/N=C/c2ccc(-c3ccccc3[N+](=O)[O-])o2)nc(N2CCOCC2)n1	-29.5	2.0	54.4*	-52.6	9.0	25.8	7.3
Cc1nn(-c2ccccc2)c(N2CCCC2)c1/C=C1\N=C(c2ccc(OC(C)C)cc2)OC1=O	-7.0	1.9	51.7*	-45.5	-0.1	16.9	6.4
COc1cc(OC)c2c(-c3ccccc3)cc(=O)oc2c1C(CCN1CCOCC1)c1ccc(N(C)C)cc1 (stereo unspecified)	11.5	11.9	51.5*	nt	3.8	10.5	-2.1
CC1=NN(c2ccc(N)cc2)C(=O)C1	23.7	-0.1	53.4*	-7.6	-0.8	9.1	-6.0
CC1(C)CC(=O)C=C(C(=O)N2CCCC(C(=O)c3cccc(C(F)(F)F)c3)C2)O1 (stereo unspecified)	7.7	-2.7	7.5	-4.6	2.1	nt	nt
CC1CCN(S(=O)(=O)c2ccc3ncn(CC(=O)N4CCN(C)CC4)c(=O)c3c2)CC1	0.4	-1.9	-7.0	5.6	0.8	nt	nt
COCCCNC(=O)c1ccc(Cn2c(=O)c3ccccc3n(Cc3cc(C)ccc3C)c2=O)cc1	10.8	-0.4	4.4	7.7	2.5	nt	nt
CCOc1ccccc1NC1=C(Cl)C(=O)N(Cc2ccccc2)C1=O	14.6	-1.0	24.0	-12.1	-1.6	nt	nt
Cn1cc(-c2ccccc2C(=O)O)c(=O)c2cc(Cl)ccc21	18.0	-0.1	-0.6	10.5	0.5	nt	nt
CCOC(=O)N1CCN(C2=C(NS(=O)(=O)c3ccc(NC(C)=O)cc3)C(=O)c3ccccc3C2=O)CC1	8.3	-2.7	83.3*	-86.3	1.3	25.4	11.2
C=CCN1C=C2C(=O)C(C)(OC(=O)CCC(=O)OC)C(=O)C(Br)=C2C=C1c1ccc(OC)cc1 (stereo unspecified)	-20.7	-2.2	67.2*	-96.2	4.3	60.7*	9.1	Apaf1 inh interf=>100
COc1ccc(-c2cc(=O)[nH][nH]2)cc1OC	0.6	0.1	76.7*	-21.6	0.6	12.6	-5.7
CCS(=O)(=O)NCc1ccc2[nH]c3c(c2c1)CCCC3	-16.9	1.2	38.3	-29.3	0.7	nt	nt
Cn1nnnc1SCC(=O)Nc1ccc2c(c1)OCO2	28.6	-3.1	-0.6	4.7	-0.2	nt	nt
CC(=O)Nc1cccc(N=NN2CCCCC2)c1	19.0	1.1	-16.7	-6.1	2.2	nt	nt
CCC(CO)Oc1cc(NCc2ccc(C)cc2)c2ncn(C(C)C)c2c1 (stereo unspecified)	-15.8	0.2	41.0*	-8.6	-1.0	21.5	4.2
COCCCNC(=O)c1c(N)n(-c2ccccc2)c2nc3ccccc3nc12	22.9	-0.8	83.6*	-27.4	2.9	29.2	10.3
Cc1ccc(CNC(=O)C2CCC(CNS(=O)(=O)c3cccs3)CC2)cc1 (stereo unspecified)	0.4	0.3	7.7	4.2	-0.6	nt	nt
CCCn1c(SCC(=O)Nc2cc(Cl)ccc2OC)nc(O)cc1=O	19.2	0.7	-2.9	-0.1	-0.7	nt	nt
SMILES	Mdm2-MdmX inh	UPR XBP1 act	Apaf-1 inh	UBC13 polyUb	CHOP UPR activ	Apaf-1 inh conf2	Rh110 interf inh	others
COC(=O)c1nn(-c2ccc(OC)cc2)c(=O)cc1NN	4.0	-2.3	42.2*	-36.6	1.4	37.2	3.5
CCC1(c2ccc(OC)cc2)NC(=O)N(CC(=O)c2ccc3c(c2)OCCO3)C1=O (stereo unspecified)	-13.3	-3.2	0.9	-3.7	1.7	nt	nt
Cc1ccc(NC(=O)Cn2c3ccc(F)cc3c3nc4n(c(=O)c32)CCS4)cc1F	15.0	-3.0	6.3	-11.9	0.1	nt	nt
CC(C)(C)CC(=O)Nc1nnc(C(F)(F)F)s1	2.8	0.8	10.8	8.5	-0.7	nt	nt
CC(=O)N1CCN(C2=Nc3cccc4cccc2c34)CC1	-16.7	-1.1	80.1*	-22.6	-2.5	5.9	-1.2
CN1CCN(c2nc(-c3ccco3)cc(C(F)(F)F)n2)CC1	-4.7	0.0	2.7	-8.8	-0.1	nt	nt
C=CCn1c(N)c(C(=O)Nc2ccccc2)c2nc3ccccc3nc21	46.9	-0.5	67.4*	14.8	2.3	32.8	15.1
O=C(/C=C/c1ccco1)c1ccc(NC(=O)C23CC4CC(CC(C4)C2)C3)cc1	-3.6	-0.7	45.4*	-0.6	3.5	15.4	3.5
COc1cc(/C=C(/C#N)C(=O)Nc2ccc(Cl)cc2)ccc1Oc1nc(Cl)ncc1F	35.0	25.5	-5.5	-2.7	33.6	nt	nt
O=S(=O)(/N=C(/Nc1ccc(F)cc1F)c1ccccc1)c1ccc(Br)cc1	25.3	1.8	-1.6	-3.6	5.8	nt	nt
CCC1CCCCN1CCCNC(=O)c1cn(CC)c2ccc(S(=O)(=O)N(C)C3CCCCC3)cc2c1=O (stereo unspecified)	21.3	-2.1	16.4	6.1	2.3	nt	nt
COc1ccc(Nc2nc3ccccc3nc2NS(=O)(=O)c2cccs2)cc1	2.2	2.8	10.1	0.8	-0.8	nt	nt
CN(C)c1cc(Cl)c2nonc2c1N	32.7	2.4	94.4*	-77.5	1.6	51.8*	3.5	Apaf1 inh interf=>100
